Test results taken from ChEMBL document CHEMBL1131571, “Potent, selective, and orally bioavailable tricyclic pyridyl acetamide N-oxide inhibitors of farnesyl protein transferase with enhanced in vivo antitumor activity” (J Med Chem, 1998).
pIC50: −log10 of the molar value.

Columns and labels:
DLD-1 [1] = experiment: The inhibition of growth of solid tumor in DLD-1 model was measured at 10 mg/kg after po administration. 0.1<p<0.25; type: functional; conditions: Homo sapiens
[2] = Biological half life was measured when given iv route in mice; type: ADME, organism-based; conditions: mouse, in vivo
In short: (§1)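 Mice received a single 25 mg/kg dose, as HCl salt in 20% hydroxypropyl-β-cyclodextrin, either orally or iv by tail vein. Blood was taken by cardiac puncture after CO2 euthanasia at nine times from 2 min to 24 h, with two mice per time point. Serum was acetonitrile-precipitated and quantified by HPLC-APCI tandem MS. AUC was derived by the linear trapezoidal rule on mean concentrations. Bioavailability is the oral/iv AUC ratio, from different animals. Cmax is the highest mean oral concentration. Half-life was estimated graphically after iv dosing.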

[3] = Area under the concentration time curve (AUC) taken for 0-24 hr was measured when administered through iv route in mice; type: ADME, organism-based; parameters: time < 24 hr, route intravenous; conditions: mouse, in vivo; in short: as §1
[4] = Area under the concentration time curve (AUC) taken for 0-24 hr was measured when administered through oral route in mice; type: ADME, organism-based; parameters: time < 24 hr, route oral; conditions: mouse, in vivo; in short: as §1
[5] = Oral bioavailability in mouse; type: ADME, organism-based; conditions: in vivo; in short: as §1
COS-1 = experiment: Inhibitory activity was measured against COS cell; type: functional, cell-based, Cercopithecidae; conditions: Chlorocebus aethiops
In short: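 Inhibition of intracellular H-Ras processing, measured in transfected Cos cells.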

DLD-1 [6] = experiment: The inhibition of growth of solid tumor in DLD-1 model was measured at 50 mg/kg after po administration. 0.01<p<0.025; type: functional; conditions: Homo sapiens
[7] = target: Protein farnesyltransferase (Homo sapiens, UniProt P49354+P49356); experiment: Inhibition of Farnesyltransferase; type: protein-complex assay
In short: (§2)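 Radiometric transfer assays measuring trichloroacetic acid-precipitable label. FPT: [3H]farnesyl from [3H]farnesyl pyrophosphate onto Ha-Ras-CVLS. GGPT-1: [3H]geranylgeranyl from [3H]geranylgeranyl diphosphate onto Ha-Ras-CVLL.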

[8] = Inhibition of Geranylgeranyl transferase; parameters: species or system Homo sapiens; in short: as §2
[9] = maximum concentration was measured when administered through oral route in mice; type: ADME, organism-based; parameters: route oral; conditions: mouse, in vivo; in short: as §1
DLD-1 [10] = experiment: The inhibition of growth of solid tumor in DLD-1 model was measured at 10 mg/kg after po administration. 0.05<p<0.1; type: functional; conditions: Homo sapiens
DLD-1 [11] = experiment: The inhibition of growth of solid tumor in DLD-1 model was measured at 50 mg/kg after po administration. p<0.01; type: functional; conditions: Homo sapiens
DLD-1 [12] = experiment: The inhibition of growth of solid tumor in DLD-1 model was measured at 10 mg/kg after po administration. 0.01<p<0.025; type: functional; conditions: Homo sapiens

Compound | inhibition in vivo at 10 mg/kg (DLD-1 [1]) | half-life [2] | AUC at 24 h [3] | AUC at 24 h [4] | bioavailability [5] | pIC50 (COS-1) | inhibition in vivo at 50 mg/kg (DLD-1 [6]) | pIC50 [7] | pIC50 [8] | Cmax [9] | inhibition in vivo at 10 mg/kg (DLD-1 [10]) | inhibition in vivo at 50 mg/kg (DLD-1 [11]) | inhibition in vivo at 10 mg/kg (DLD-1 [12])
O=C(Cc1cc[n+]([O-])cc1)N1CCC(C2c3ccc(Cl)cc3CCc3cc(Br)cnc32)CC1 (stereo unspecified) | 38% | 46 min | 10600 ng·h/mL | 4100 ng·h/mL | 38% | 6.40 | 60% | 7.40 | < 4.42 | 10000 ng/mL |  |  | 
O=C(Cc1cc[n+]([O-])cc1)N1CCC(C2c3ccc(Cl)cc3C=Cc3cc(Br)cnc32)CC1 (stereo unspecified) |  | 26.6 min | 18600 ng·h/mL | 19000 ng·h/mL | 100% | 6.15 |  | 7.52 | < 4.42 | 11000 ng/mL | 21% | 37% | 
O=C(Cc1cc[n+]([O-])cc1)N1CCC(C2c3ccc(Cl)cc3C=C(Br)c3cc(Br)cnc32)CC1 (stereo unspecified) |  | 82.2 min | 43700 ng·h/mL | 84900 ng·h/mL | 100% | 6.22 |  | 7.40 | < 4.48 | 12000 ng/mL |  | 70% | 52%
O=C(Cc1cc[n+]([O-])cc1)N1CCC(=C2c3ccc(Cl)cc3CCc3cc(Br)cnc32)CC1 |  | 48 min |  |  | 75% |  |  |  | 4.42 | 10000 ng/mL |  | 40% | 28%
